Series [1] has as its target Vascular endothelial growth factor receptor 2 (Homo sapiens, UniProt P35968). Nature of the series: Inhibition of recombinant KDR expressed in baculovirus-Sf21 system. The procedure, abridged:
(§1)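 Kinase-domain fragments expressed in baculovirus/Sf21 cells. Crude lysates (ice-cold Triton lysis with protease inhibitors, cleared) were diluted 1:200 for Tie-2, 1:400 for KDR and 1:1000 for Flt-1. Reactions ran on synthetic peptide-coated plates in 100 mM Hepes pH 7.4 with 5 µM ATP, 10 mM MnCl2, 0.1 mM vanadate, 0.2 mM DTT and 2.5% final DMSO, at room temperature for 60 min (Tie-2) or 20 min (KDR, Flt-1).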

Series [2] has as its target T1, Angiopoietin-1 receptor (Homo sapiens, UniProt Q02763). Nature of the series: Inhibition of recombinant Tie2 expressed in baculovirus-Sf21 system. Put shortly:
as §1

Series [3] deals with Vascular endothelial growth factor receptor 1 (Homo sapiens, UniProt P17948). The series can be described thus: Inhibition of recombinant Flt1 expressed in baculovirus-Sf21 system. The procedure, abridged: as §1
Chain of Vascular endothelial growth factor receptor 1 (P17948 whole entry): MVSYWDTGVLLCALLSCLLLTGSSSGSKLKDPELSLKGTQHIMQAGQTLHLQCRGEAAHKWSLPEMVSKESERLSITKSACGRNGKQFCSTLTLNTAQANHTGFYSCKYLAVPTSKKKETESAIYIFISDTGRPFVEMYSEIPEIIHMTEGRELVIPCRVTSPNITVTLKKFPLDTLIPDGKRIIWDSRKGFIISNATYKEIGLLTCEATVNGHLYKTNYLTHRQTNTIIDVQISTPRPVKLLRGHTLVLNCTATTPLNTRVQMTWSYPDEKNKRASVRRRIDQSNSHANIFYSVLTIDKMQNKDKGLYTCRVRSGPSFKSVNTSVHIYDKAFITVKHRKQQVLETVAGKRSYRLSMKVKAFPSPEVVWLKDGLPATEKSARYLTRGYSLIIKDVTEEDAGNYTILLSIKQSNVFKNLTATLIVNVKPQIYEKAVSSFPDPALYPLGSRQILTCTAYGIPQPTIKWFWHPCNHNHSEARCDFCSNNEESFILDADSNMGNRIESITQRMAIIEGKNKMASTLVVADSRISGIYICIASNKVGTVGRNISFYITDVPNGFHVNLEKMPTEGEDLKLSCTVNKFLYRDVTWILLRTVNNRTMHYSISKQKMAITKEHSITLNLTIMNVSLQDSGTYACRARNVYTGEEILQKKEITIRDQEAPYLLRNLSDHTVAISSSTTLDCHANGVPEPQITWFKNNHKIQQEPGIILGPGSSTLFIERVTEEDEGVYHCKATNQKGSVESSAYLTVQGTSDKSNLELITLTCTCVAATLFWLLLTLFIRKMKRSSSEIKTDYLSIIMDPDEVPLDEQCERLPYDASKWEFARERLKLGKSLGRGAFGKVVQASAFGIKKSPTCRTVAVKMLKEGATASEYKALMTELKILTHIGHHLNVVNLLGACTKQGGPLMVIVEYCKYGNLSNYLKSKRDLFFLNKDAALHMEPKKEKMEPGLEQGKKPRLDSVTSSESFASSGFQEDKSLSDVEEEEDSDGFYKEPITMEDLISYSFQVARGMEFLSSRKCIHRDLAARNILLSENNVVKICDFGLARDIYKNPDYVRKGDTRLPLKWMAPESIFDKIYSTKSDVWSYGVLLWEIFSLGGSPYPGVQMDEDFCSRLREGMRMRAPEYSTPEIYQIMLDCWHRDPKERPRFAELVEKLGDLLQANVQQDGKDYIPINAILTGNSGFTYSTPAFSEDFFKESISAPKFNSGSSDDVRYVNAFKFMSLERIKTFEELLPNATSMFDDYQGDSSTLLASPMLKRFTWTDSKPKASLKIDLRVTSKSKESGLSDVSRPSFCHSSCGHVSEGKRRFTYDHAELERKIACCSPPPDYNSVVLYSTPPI
The nature of series [4]: Cmax in mouse at 1 mg/kg, po by cassette dosing assay. It is filed as ADME, organism-based. Also noted: dose 1 mg/kg, route oral. Particulars: in vivo.
In series [5] the target is T1, Angiopoietin-1 receptor. Nature of the series: Inhibition of human Tie2 autophosphorylation expressed in CHOK1 cells by ELISA. It is filed as cell-based, CHO-K1. The procedure, abridged:
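CHO-K1 cells stably expressing human Tie-2 were seeded at 6×10^4 cells/well and grown 3 days in DMEM/G418/10% FCS. Compound was added in DMEM with 1% FCS for 45 min at 37 °C. Cells were lysed on ice, and lysate was captured on a human Tie-2 ELISA plate (2 h, room temperature). Phospho-Tie-2 was detected with a rabbit antibody, then anti-rabbit HRP and colour reagent; read at OD450.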
In general terms: In an ELISA, binding on a coated surface is turned into a signal by an enzyme label.

In the next series the test system is HUVEC. The series can be described thus: Inhibition of growth factor-stimulated proliferation of HUVEC. It is filed as functional, cell-based. The conditions noted are these: Homo sapiens.
The nature of series [6]: Fraction unbound ligand in rat. It is filed as ADME.
The nature of series [7]: Cmax in mouse at 2 mg/kg by cassette dosing assay. It counts as ADME, organism-based. Set-up: dose 2 mg/kg. Particulars: in vivo.
Series [8] is described as follows: Fraction unbound ligand in mouse. It counts as ADME, organism-based. Particulars: in vivo.
Series [9] in a line: Inhibition of p38.
The test system of the next series is Mus musculus. The series can be described thus: AUC in mouse at 2 mg/kg by cassette dosing assay. It is filed as ADME, organism-based, Plasma. The conditions noted are these: in vivo. Set-up: dose 2 mg/kg.

Where only a bound is given, the exact number is not on record here.

The IC50 is the concentration that gives 50% inhibition. The term Cmax denotes the maximum level reached in the sampled fluid or tissue. The term fraction unbound denotes the share of the substance not bound to proteins or other matrix. Lower therefore signals extensive binding. As a reminder, the AUC is the area under the concentration-time curve, a measure of exposure.

Chain of Vascular endothelial growth factor receptor 2 (P35968 whole entry, the tested form may be a part): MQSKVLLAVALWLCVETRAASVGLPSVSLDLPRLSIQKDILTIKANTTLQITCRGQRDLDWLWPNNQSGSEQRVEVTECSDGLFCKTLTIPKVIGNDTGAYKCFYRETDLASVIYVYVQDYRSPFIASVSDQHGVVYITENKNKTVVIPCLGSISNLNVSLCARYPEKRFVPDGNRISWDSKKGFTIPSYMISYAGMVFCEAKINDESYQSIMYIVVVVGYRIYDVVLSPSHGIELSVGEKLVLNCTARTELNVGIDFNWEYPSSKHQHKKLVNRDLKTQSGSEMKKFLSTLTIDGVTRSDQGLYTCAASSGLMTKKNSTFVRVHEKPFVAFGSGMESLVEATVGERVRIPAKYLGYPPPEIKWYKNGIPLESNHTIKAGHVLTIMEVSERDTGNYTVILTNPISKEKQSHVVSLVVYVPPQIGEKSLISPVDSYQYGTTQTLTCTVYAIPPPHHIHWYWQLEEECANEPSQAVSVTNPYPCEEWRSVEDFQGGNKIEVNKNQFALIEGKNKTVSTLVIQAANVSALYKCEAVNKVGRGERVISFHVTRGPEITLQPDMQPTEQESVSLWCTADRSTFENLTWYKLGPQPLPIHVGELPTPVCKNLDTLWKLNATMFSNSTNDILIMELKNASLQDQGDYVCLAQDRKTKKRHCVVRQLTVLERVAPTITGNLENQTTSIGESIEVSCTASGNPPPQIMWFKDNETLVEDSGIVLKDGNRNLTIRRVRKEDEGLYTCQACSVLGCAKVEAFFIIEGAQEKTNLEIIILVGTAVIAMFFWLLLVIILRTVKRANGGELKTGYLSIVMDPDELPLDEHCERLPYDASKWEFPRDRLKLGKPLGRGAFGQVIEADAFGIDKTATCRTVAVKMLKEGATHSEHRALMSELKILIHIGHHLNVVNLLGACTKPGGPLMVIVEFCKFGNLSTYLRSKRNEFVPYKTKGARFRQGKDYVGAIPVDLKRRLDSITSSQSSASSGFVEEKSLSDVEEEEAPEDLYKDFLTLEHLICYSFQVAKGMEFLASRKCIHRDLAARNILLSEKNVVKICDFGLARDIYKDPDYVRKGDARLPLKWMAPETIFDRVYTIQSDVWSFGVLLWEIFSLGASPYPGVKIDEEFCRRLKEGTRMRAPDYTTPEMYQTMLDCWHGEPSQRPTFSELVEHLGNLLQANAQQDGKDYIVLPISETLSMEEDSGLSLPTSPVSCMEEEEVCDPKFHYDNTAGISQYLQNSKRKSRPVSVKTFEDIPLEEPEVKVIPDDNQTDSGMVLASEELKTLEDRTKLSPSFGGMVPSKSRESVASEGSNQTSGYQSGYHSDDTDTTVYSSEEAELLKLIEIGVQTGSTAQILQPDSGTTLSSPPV
T1 sequence (Q02763 whole entry): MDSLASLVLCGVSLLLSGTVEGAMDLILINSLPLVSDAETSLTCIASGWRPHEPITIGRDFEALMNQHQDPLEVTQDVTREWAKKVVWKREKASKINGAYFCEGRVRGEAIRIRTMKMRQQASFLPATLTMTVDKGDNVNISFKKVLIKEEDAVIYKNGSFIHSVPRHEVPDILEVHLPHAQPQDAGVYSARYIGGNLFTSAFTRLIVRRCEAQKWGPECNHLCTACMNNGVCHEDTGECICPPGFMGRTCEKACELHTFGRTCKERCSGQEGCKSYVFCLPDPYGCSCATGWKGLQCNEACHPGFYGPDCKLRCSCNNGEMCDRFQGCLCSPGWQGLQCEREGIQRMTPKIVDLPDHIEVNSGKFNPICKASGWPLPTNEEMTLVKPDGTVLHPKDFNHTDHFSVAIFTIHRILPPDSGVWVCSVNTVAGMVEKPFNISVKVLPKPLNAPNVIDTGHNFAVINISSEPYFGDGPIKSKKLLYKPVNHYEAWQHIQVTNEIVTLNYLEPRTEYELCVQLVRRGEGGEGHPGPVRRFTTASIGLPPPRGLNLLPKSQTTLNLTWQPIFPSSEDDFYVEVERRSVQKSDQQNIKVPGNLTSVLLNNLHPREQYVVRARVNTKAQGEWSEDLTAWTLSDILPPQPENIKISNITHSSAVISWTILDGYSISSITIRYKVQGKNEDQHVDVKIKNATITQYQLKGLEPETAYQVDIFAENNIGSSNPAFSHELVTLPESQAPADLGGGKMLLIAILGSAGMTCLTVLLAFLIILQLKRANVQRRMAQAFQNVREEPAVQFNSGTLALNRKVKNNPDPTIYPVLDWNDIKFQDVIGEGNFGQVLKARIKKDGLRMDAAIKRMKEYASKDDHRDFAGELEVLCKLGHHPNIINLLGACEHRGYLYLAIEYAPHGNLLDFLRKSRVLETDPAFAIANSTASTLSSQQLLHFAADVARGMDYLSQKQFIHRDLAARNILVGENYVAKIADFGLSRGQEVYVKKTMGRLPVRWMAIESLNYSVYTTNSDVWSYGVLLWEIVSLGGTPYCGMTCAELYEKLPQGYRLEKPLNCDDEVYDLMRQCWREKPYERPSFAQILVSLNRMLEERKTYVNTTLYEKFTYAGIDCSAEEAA

Turning to `Nc1nccc(/C=C/c2c(-c3ccccc3)nc3sccn23)n1`, the results for the IC50 (in series [1]; at Angiopoietin-1 receptor [2]; in [3]) were 7 µM, 6 µM and 30 µM, respectively. For the same compound, in [4], the Cmax is 290 nM.

With `CC(Nc1nccc(/C=C/c2c(-c3ccccc3)nc3sccn23)n1)c1ccccc1` (centres undefined), the IC50 (in series [1]; at Angiopoietin-1 receptor [2]; in series [3]) was over 100 µM in each case.

As to `Cn1cnc(-c2ccccc2)c1C#Cc1ccnc(N)n1`, the figures for the IC50 (in series [1]; on Angiopoietin-1 receptor [2]; in series [3]) were 2.9 µM, 6.4 µM and 36 µM, respectively.

For `Nc1nccc(/C=C/c2c(-c3ccccc3)nc3n2CCS3)n1`, the results for the IC50 (in series [1]; on Angiopoietin-1 receptor [2]; in series [3]) were 3.2 µM, 2.9 µM and 23 µM, respectively.

In the case of `Cn1cnc(/C=C/c2ccnc(N)n2)c1-c1ccccc1`, the IC50 in [1] is 7.8 µM; at Angiopoietin-1 receptor [2], over 100 µM; in series [3], over 100 µM.

Consider `CC(=O)Nc1nccc(/C=C/c2c(-c3ccccc3)nc3sccn23)n1`, for which the IC50 was 4.5 µM in series [1], 11 µM on Angiopoietin-1 receptor [2] and 100 µM in [3].

Consider `CC(C)(C)C(=O)Nc1nccc(/C=C/c2c(-c3ccccc3)nc3sccn23)n1`, for which the results for the IC50 (in [1]; at Angiopoietin-1 receptor [2]; in series [3]) were 13 µM, 41 µM and 96 µM, respectively.

Take `C(=C\c1c(-c2ccccc2)nc2sccn12)/c1ccncn1`: the 50% inhibitory concentration (IC50) in series [1] was 77 µM; at Angiopoietin-1 receptor [2], 27 µM; in series [3], over 100 µM.

Regarding `Cn1cnc(-c2ccccc2)c1NC(=O)c1ccnc(N)n1`, the IC50 (in series [1]; at Angiopoietin-1 receptor [2]; in [3]) was over 100 µM throughout.

Turning to `Cn1cnc(-c2ccccc2)c1C(=O)Nc1ccnc(N)n1`, the IC50 (in series [1]; on Angiopoietin-1 receptor [2]; in series [3]) was over 100 µM throughout.

Regarding `Cn1c(-c2ccccc2)c(/C=C/c2ccnc(N)n2)c2ccccc21`, on Angiopoietin-1 receptor [2], the IC50 was found to be 83 µM.

As for `Nc1nccc(/C=C/c2[nH]cnc2-c2ccccc2)n1`, the IC50 in [1] turned out to be 9.8 µM; against Angiopoietin-1 receptor [5], 0.37 µM; on Angiopoietin-1 receptor [2] it was 8.4 µM; in series [3], 68 µM.

On to `CNc1nccc(/C=C/c2c(-c3ccccc3)nc3sccn23)n1`, for which the figures for the IC50 (in series [1]; on Angiopoietin-1 receptor [2]; in series [3]) were 17 µM, 14 µM and 84 µM, respectively.

For the compound `Nc1nccc(/C=C/c2c(-c3ccccc3)nc3ccccn23)n1`, the IC50 in [1] was 13 µM; on Angiopoietin-1 receptor [2], 5.6 µM; in series [3] it was 79 µM.

On to `Nc1nccc(/C=C/c2c(Cl)nc3sccn23)n1`, for which the values for the half-inhibitory concentration (IC50) (in series [1]; on Angiopoietin-1 receptor [2]; in series [3]) were 31 µM, over 100 µM and over 100 µM, respectively.

In the case of `Cn1cnc(-c2ccccc2)c1Nc1ccnc(N)n1`, the IC50 (in series [1]; on Angiopoietin-1 receptor [2]; in series [3]) was over 100 µM throughout.

Take `C(=C\c1c(-c2ccccc2)nc2sccn12)/c1ccnc(Nc2ccccc2)n1`: the IC50 in [1] is over 100 µM; at Angiopoietin-1 receptor [2], 68 µM; in series [3], over 100 µM.

With `Cc1nc2sccn2c1/C=C/c1ccnc(N)n1`, the figures for the IC50 (in [1]; on Angiopoietin-1 receptor [2]; in series [3]) were 70 µM, over 100 µM and over 100 µM, respectively.

For `Nc1cc(/C=C/c2c(-c3ccccc3)nc3sccn23)ncn1`, the IC50 in [1] was 35 µM; on Angiopoietin-1 receptor [2], 5.2 µM; in [3], over 100 µM.

For `Nc1nccc(/C=C/c2c(-c3ccc(F)cc3)nc3sccn23)n1`, on Angiopoietin-1 receptor [2], the IC50 was determined as 13 µM.

Take `Cn1cnc(-c2ccccc2)c1NCCc1ccnc(N)n1`: the IC50 (in series [1]; on Angiopoietin-1 receptor [2]; in series [3]) was over 100 µM in each case.

Take `Nc1nccc(/C=C/c2c(-c3ccccc3)ncn2Cc2ccccc2)n1`: the values for the IC50 (in series [1]; at Angiopoietin-1 receptor [2]; in [3]) were 7 µM, 2.8 µM and 31 µM, respectively.

As for `Nc1nccc(/C=C/c2ccsc2-c2ccccc2)n1`, the IC50 (in series [1]; at Angiopoietin-1 receptor [2]; in series [3]) was over 100 µM each time.

Take `Cn1cnc(-c2ccccc2)c1C1CC1c1ccnc(N)n1` (centres undefined): the IC50 (in [1]; on Angiopoietin-1 receptor [2]; in [3]) was over 100 µM throughout.

Consider `Nc1nccc(/C=C/c2[nH]ncc2-c2ccccc2)n1`, for which the figures for the IC50 (in series [1]; at Angiopoietin-1 receptor [2]; in series [3]) were over 100 µM, 64 µM and over 100 µM, respectively.

Regarding `Nc1nccc(/C=C/c2c(-c3ccccc3)ncn2CC(=O)O)n1`, on Angiopoietin-1 receptor [2], the IC50 turned out to be 68 µM.

On to `Cn1cnc(-c2ccccc2)c1/C=C/c1ccnc(N)n1`, for which the IC50 with HUVEC is over 10 µM; in series [1], 3.2 µM; on Angiopoietin-1 receptor [5], 0.34 µM; in series [9], 12 µM; on Angiopoietin-1 receptor [2], 3.8 µM; in series [3], 34 µM. Also, the fraction unbound in series [6] was determined as 0.099; in series [8] it was 0.125. Also, the concentration in [7] peaked (Cmax) at 460 nM. Also, in the series on Mus musculus, the AUC worked out at 0.58 µM·h.

`Clc1nccc(/C=C/c2c(-c3ccccc3)nc3sccn23)n1`: the IC50 in series [1] was over 100 µM; at Angiopoietin-1 receptor [2], 55 µM; in [3], 66 µM.

Take `Nc1nccc(/C=C/c2c(-c3ccccc3)ncn2CCN2CCCC2)n1`: the IC50 in series [1] was 32 µM; on Angiopoietin-1 receptor [2], 21 µM; in series [3], over 100 µM.

Take `Nc1nccc(/C=C/c2sccc2-c2ccccc2)n1`: the IC50 (in series [1]; on Angiopoietin-1 receptor [2]; in series [3]) was over 100 µM in each case.

Turning to `Cn1cnc(-c2ccccc2)c1CNc1ccnc(N)n1`, the IC50 (in [1]; on Angiopoietin-1 receptor [2]; in series [3]) was over 100 µM each time.

Regarding `Nc1ccnc(/C=C/c2c(-c3ccccc3)nc3sccn23)n1`, the IC50 (in series [1]; on Angiopoietin-1 receptor [2]; in series [3]) was over 100 µM in each case.
